Bioassay records (PubChem BioAssay)
The entries come from a sample that favours hits as a whole.
UPR XBP1 act – activators of adaptive XBP1 UPR arm, primary screen, cell-based, CHO-XBP1 luciferase reporter, luminescence, uHTS; AID 463104, 2010; activation, % at 20 µM; 330,000 compounds, 0.33% hits; IRE1-XBP1 UPR activation; percent of tunicamycin response, DMSO as zero;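 active means versus positive control, 20 µM dose yields 30% or more activation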;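 further: 100% = tunicamycin at 10 µg/mL and 0% = DMSO only wells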
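Material: IRE1-XBP1 luciferase reporter CHO line / Quantity: one thousand reporter cells per well / Buffer or medium: F12 with 10% serum / Compound: 20 µM single concentration, DMSO 1% / Times: 6 h treatment, 37 °C / Detection: Steady-Glo luciferase glow luminescence, 10 min after reagent addition / Benchmarks: tunicamycin high, DMSO low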
CHOP UPR activ – activators of apoptotic CHOP UPR arm, primary screen, cell-based, CHO-CHOP luciferase reporter, luminescence, uHTS; UPR activation; percent of tunicamycin response over DMSO baseline; activation, % at 10 µM; AID 449763, 2010; 330,000 compounds, 0.34% hits;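 active means at 10 µM dose, activation of 40% or more, normalized to positive control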;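 further: 100% = tunicamycin at 10 µg/mL and 0% = DMSO alone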
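System: CHO CHOP reporter cells. Amount: 500 cells per well. Buffer or medium: F12 medium, 10% FBS. Compound dosing: one dose, 10 µM in 0.5% DMSO. Incubation: 6 h compound exposure at 37 °C after overnight seeding. Technique: Steady-Glo luciferase luminescence. Benchmarks: tunicamycin and DMSO controls.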
Beta2AR agonist – beta2AR agonists driving receptor internalization, primary screen, cell-based, FAP fluorogen, flow cytometry; Beta-2 adrenergic receptor (Homo sapiens), P07550; Am2.2-beta2AR cells; response, % (no concentration beside the values); 340,000 compounds, 0.43% hits; AID 504454, 2011;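 active means response above a set limit, near 3 SD of response in nonfluorescent compounds, cut at about 42% in these data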
Target sequence (P07550 whole entry, looked up): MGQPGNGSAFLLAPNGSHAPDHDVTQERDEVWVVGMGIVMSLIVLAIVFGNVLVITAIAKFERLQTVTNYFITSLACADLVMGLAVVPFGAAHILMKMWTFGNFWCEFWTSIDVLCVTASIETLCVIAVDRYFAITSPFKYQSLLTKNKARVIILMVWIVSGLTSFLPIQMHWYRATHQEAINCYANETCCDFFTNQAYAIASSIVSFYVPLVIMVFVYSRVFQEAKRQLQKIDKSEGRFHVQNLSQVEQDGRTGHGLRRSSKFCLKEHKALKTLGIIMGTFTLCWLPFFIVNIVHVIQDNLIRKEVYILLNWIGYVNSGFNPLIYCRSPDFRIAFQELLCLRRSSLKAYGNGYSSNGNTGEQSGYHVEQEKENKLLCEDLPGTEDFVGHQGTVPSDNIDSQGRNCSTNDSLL
CHOP inhibitor – inhibitors of CHOP promoter induction, primary screen, cell-based, unfolded protein response, luciferase reporter; AID 2732, 2010; inhibition, % at 10 µM; 220,000 compounds, 3.8% hits; CHO-K1 CHOP-promoter luciferase, tunicamycin-induced, 15-18 h;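 active means compounds that reduced the stress-induced luciferase reporter signal by more than about 70% of percent inhibition, limit read from the data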;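 further: 0% = tunicamycin plus vehicle and 100% = wells without tunicamycin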
Dynein cargo inh – inhibitors of GR-EGFP nuclear translocation, primary screen, dynein cargo transport inhibitor project, imaging, high-content, 3617.4 mouse cells; test concentration mostly 20 µM; stimulated with dexamethasone, 1 µM; hits give low values; z-score, hits read low; 220,000 compounds, 0.47% hits;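 active means plate z-score of nuclear minus cytoplasmic receptor signal below a set negative limit, without overly bright fluorescence or cell loss, cut at about -3.5 in these data, passing the limit was not always enough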;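 further: z-score of nuclear minus cytoplasmic ring GR-EGFP intensity difference per well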
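Buffer or medium: tet-free, stripped-serum medium; reagent: dexamethasone at 1.0 µM final, 30 min; incubation: 48 h induction, 1 h compound, 30 min dex at 37 °C; measured by: formaldehyde fixation, Hoechst nuclear stain, 10x automated fluorescence imaging; read-out: nuclear-to-cytoplasmic GR-EGFP distribution per well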
p-CIP stab down – p/CIP-EGFP fusion destabilizers, primary screen, fluorescence, F442A cells | 16 h | decrease of EGFP signal, % at 10 µM | 290,000 compounds, 0.01% hits | AID 1984, 2009;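 active means EGFP signal decrease of at least 30% at 10 µM or well 3 SD below plate mean, unless failing retest; inactive means the rest, including hits failing retest or dose response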
Active calls of the source: *; / = not tested or not shown.

SMILES | UPR XBP1 act | CHOP UPR activ | Beta2AR agonist | CHOP inhibitor | Dynein cargo inh | p-CIP stab down
O=C(c1ccc(Cl)cc1)C1CCCN(Cc2cccn2-c2cccnc2)C1 (stereo unspecified) | 0 | 0 | -3 | 45 | 0.38 | -10
CN(C)c1nc(N)nc(CSc2nc3c(c(=O)n(C)c(=O)n3C)n2Cc2ccccc2F)n1 | -2 | -1 | -57 | 72* | 0.93 | 2
Cc1ccc2nc(-c3ccc(F)cc3)nc(SCC(=O)NCC3CCCO3)c2c1 (stereo unspecified) | -2 | 0 | -7 | / | / | -4
Cc1cc(NCc2ccccc2)nc(-c2ccccc2O)n1 | 0 | 7 | 12 | 79* | -1.6 | -7
Cc1cc(-n2ccnc2)n2c(nc3ccccc32)c1C#N | -3 | 0 | -13 | 8 | 2.2 | 3
c1cc2c(cc1C1=NNC(=NC3CC3)SC1)OCCO2 | -15 | -10 | -7 | 98* | 0.22 | 4
CCCC1(c2ccccc2)NC(=O)N(CC(=O)Nc2sc(-c3ccccc3)cc2C(=O)OCC)C1=O (stereo unspecified) | 4 | 1 | -9 | 85* | -0.25 | -10
CSCCCNC(=O)c1ccc(OC2CCN(CCc3ccccc3)CC2)cc1 | 1 | 2 | 0 | 8 | 0.14 | -9
CCc1ccc(-c2cc(C(=O)N/N=C/c3c[nH]c4ccccc34)[nH]n2)cc1 | 1 | 1 | -1 | 89* | -0.37 | 18
CCOC(=O)c1cnn(-c2cc(C)nc3c(-c4ccccc4)c(C)nn23)c1N | -1 | 0 | -15 | 81* | -0.35 | -8
O=C(NCCN1CCN(Cc2ccccc2)CC1)c1ccc(CS(=O)(=O)c2ccc(Br)cc2)o1 | 1 | 0 | -5 | / | / | 10
COc1ccc(CNC(=O)c2csc(Cc3ccc(Cl)cc3)n2)cc1 | 0 | -1 | 8 | 72* | 0.28 | 7
Cc1ccc(N=C2NC(=O)/C(=C/C=C/c3ccco3)S2)cc1 | / | / | 12 | 32 | 0.21 | -22
COc1ccc(-c2nsc3c(N4CCN(S(=O)(=O)c5ccccc5F)CC4)ncnc23)cc1 | 7 | 1 | 10 | 7 | -0.19 | -2
Cc1ccc2c(c1)C(=O)C(=O)N2CCOc1ccccc1 | 16 | 2 | -2 | -55 | 1.4 | -19
CCNC(=S)N(Cc1ccc2c(c1)OCO2)C1CC(=O)N(c2ccc(F)cc2)C1=O (stereo unspecified) | -4 | -1 | 4 | 73* | 0.23 | -6
O=C1ON=C(c2ccccc2)/C1=C/c1ccccc1 | -6 | 0 | 8 | / | / | -9
O=C(CSc1ncc(-c2ccccc2)n1C1CCCC1)N1CCc2ccccc21 | 1 | 1 | -16 | 75* | 1.1 | 2
Cn1c(=O)[nH]c(=O)c2c1nc(N1CCCCCC1)n2CCCSc1nc2ccccc2o1 | 11 | 2 | -6 | 95* | -0.56 | -4
CSc1nsc(/C=C/Nc2ccc(C)c(C)c2)c1C#N | 6 | 3 | -3 | 87* | -1.3 | 9
O=c1oc(Cl)c(Cl)c2ccccc12 | -5 | 88* | 62* | -21 | / | /
Cc1ccc(C(=O)NNC2=Nc3cccc4cccc2c34)cc1 | 2 | 5 | 11 | 89* | 1.8 | -15
C/C(=N\NC(=O)COc1ccc(C(C)(C)C)cc1)c1ccc(-n2ccnc2)cc1 | 0 | 4 | -10 | 95* | 0.7 | -1
Cc1cc(OCC(=O)Nc2ccccc2N2CCCCC2)ccc1C(C)C | -1 | 0 | -5 | / | / | /
CN(C)c1ccc(C(=O)N/N=C/c2cc(Br)cc(Br)c2O)cc1 | -2 | -2 | 13 | 91* | -0.67 | 1
SMILES | UPR XBP1 act | CHOP UPR activ | Beta2AR agonist | CHOP inhibitor | Dynein cargo inh | p-CIP stab down
Cc1ccc(Cn2ccc(NC(=O)c3nn(C)cc3[N+](=O)[O-])n2)cc1 | 0 | 2 | -34 | 20 | -1.4 | 6
O=C1CC2c3ccccc3C1C1C(=O)N(Cc3ccccc3)C(=O)C21 (stereo unspecified) | -2 | -1 | -4 | 61 | -0.32 | -12
Cc1cc(NC(=O)c2cccs2)ccc1NC(=O)Cc1ccccc1 | 0 | 1 | -23 | -1 | -0.26 | 0
CC(C(C(=O)N1CCCCC1)N1CCCCC1)N1CCCCC1 (stereo unspecified) | / | / | 0 | / | / | /
Cc1ccc(NC(=O)Nc2ccc3c(c2)N(C)C(=O)CS3)cc1C | -2 | 3 | 4 | 73* | 1.3 | -22
Clc1ccc(OCCSc2nnnn2C2CCCCC2)cc1 | 2 | 4 | -13 | 63 | -0.23 | 7
CCOC(=O)c1c(NC(=O)C2c3ccccc3Oc3ccccc32)sc(C(C)=O)c1C | -3 | 10 | 15 | 71* | -0.86 | 21
CCOC(=O)c1c(NC(=O)CN2CCCc3ccccc32)sc(C(C)=O)c1C | -1 | 2 | -2 | 93* | 1 | -17
O=C1/C(=C/Nc2ccc3c(c2)OCO3)CCc2ccccc21 | -11 | -7 | 10 | 77* | -0.99 | -4
N#Cc1cnc(SCCc2ccccc2)nc1N | 2 | 5 | 5 | 54 | -0.24 | -9
CCOC(=O)N1CCc2c(sc3c2c(=O)n(Cc2ccccc2)c(=O)n3Cc2cccc(C)c2)C1 | 1 | 1 | 7 | 27 | -0.82 | 2
CCOC(=O)c1c(NC(=O)Cn2nnc3ccccc32)sc2c1CCC(C)C2 (stereo unspecified) | -3 | 0 | -1 | 49 | -0.95 | -4
Cc1cnc(NC(=O)CSc2ncc(-c3ccccc3)n2Cc2ccco2)s1 | -1 | 0 | -6 | 73* | -1.3 | -4
CC(=O)Nc1ccc(S(=O)(=O)NCCC(=O)Nc2ncccc2C)cc1 | -1 | 2 | -6 | / | / | /
O=c1[nH]c(SCCOc2ccccc2)nc2ccccc12 | 3 | 3 | 3 | 77* | -0.82 | -8
Cc1cc(Oc2ccc(N)cn2)cc(C)c1Cl | 3 | 2 | 14 | 6 | 1.2 | -110
Cc1ccc(S(=O)(=O)N2CCN(C(=O)COC(=O)CSc3cc(C)ccc3C)CC2)c(C)c1 | 2 | -1 | 9 | / | / | /
CCOC(=O)/C=C/C(=O)OCC(=O)NCc1ccccc1 | 0 | -1 | 44* | 23 | -2.5 | 8
O=C(c1cc2n(n1)C(C(F)(F)F)CC(c1ccco1)N2)N1CCc2ccccc2C1 (stereo unspecified) | 4 | 0 | -5 | 83* | 0.24 | -13
CCc1c(C)sc(NC(=O)Cn2nc(C(F)(F)F)c3c2CCCC3)c1C#N | -2 | 1 | 2 | 93* | 0.44 | 1
COCCn1c(SCC(=O)NC2CC2)nnc1-c1ccc(Cl)cc1 | -4 | -3 | -2 | / | / | /
